# Sampled rows, rich in hits. Any-hit rate of the full collection: about 3.9%.
# HSF1 inh = HSF1 inhibitors in luciferase reporter cells, primary screen, cell-based, NIH3T3, luminescence. NIH3T3-HGL HSE-luciferase, MG132-induced, luminescence 8 h; hits give low values. activity change, negative = inhibition, % at 7.5 µM (by protocol). actives 0.77% (n = 300,000). AID 2098, 2009;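 active = more than half of replicate wells show activity change below -50%, luminescence cut by over half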;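 note: luciferase reports HSF-1 transcriptional activity via heat shock element; 0% = median of DMSO wells and -100% = zero luminescence signal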
# HSF1 activator = HSF-1 activators, primary screen, NIH3T3-HGL cells, MG132 stress, luminescence, single point. NIH3T3-HGL HSF-1 luciferase reporter, 8 h; 100% = twice DMSO control signal. activation, % at 9 µM. actives 1.7% (n = 300,000);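 active = mean replicate activation of at least 50% with a set share of replicates each reaching 50%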;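 note: 0% = median of the neutral control wells and 100% = twice that signal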
# HCV core dimer = inhibitors of HCV core protein dimerization, primary screen, biochemical, TR-FRET, high-throughput. TR-FRET GST/Flag-core106 dimerization, 1536-well. inhibition, % at 5 µM. actives 0.33% (n = 300,000). AID 1899, 2009;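 active = inhibition above the mean of all tested compounds plus 3 SD, set per screening campaign, cut at about 45% in these data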
#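 Assay system: GST-tagged and Flag-tagged HCV core protein residues 1-106 / Times: compound-protein-antibody incubation 4 h at 22.5 °C / Signal: time-resolved FRET, ex 340 nm, em 617 and 671 nm / Evaluation: % inhibition based on acceptor/donor emission ratio / Benchmarks: wells lacking GST-core106 and wells with excess unlabelled core106 / Repeats: singlicate, one well per compound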
# DNA FID counter = compounds displacing fluorescent DNA intercalator, primary screen, artefact control for HCV NS3 helicase inhibitor project, biochemical, FID fluorescence; DNA fluorescent intercalator displacement; inhibition, % at 7.9 µM; actives 0.17% (n = 290,000); AID 1845, 2009; in the data active = inhibition above about 37%;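 note: 0% = vehicle and 100% = reference compound; higher means more ethidium bromide displaced from hairpin DNA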
# NS3 helicase inh = inhibitors of HCV NS3 helicase, primary screen, biochemical, Cy5 molecular beacon fluorescence; Hepatitis C virus NS3 helicase; inhibition, % at 10.9 µM; actives 0.56% (n = 290,000); NS3 helicase DNA unwinding;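 active = inhibition above the mean of all tested compounds plus 3 SD, set per campaign, cut at about 35% in these data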;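 note: 0% = DMSO wells and 100% = thioflavine S control wells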
#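 test system = hepatitis C virus NS3 helicase domain fragment enzyme | reagent = annealed dual-labelled DNA beacon duplex, ATP-started | times = 1 h at 25 °C | detection = Cy5 fluorescence, 0 and 60 min reads | read-out basis = percent inhibition from t60/t0 fluorescence ratio | control set = DMSO and thioflavine S | replication = one well per compound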
# HSP90 inh = HSP90 inhibitors, primary screen, cell lysate, luminescence | Rabbit reticulocyte lysate, luciferase refolding luminescence, 3 h | actives 0.91% (n = 290,000) | inhibition, % at 5.6 µM | Heat shock protein HSP 90 (rabbit reticulocyte lysate; luciferase refolding);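 active = inhibition above the screen-wide mean plus 3 SD, computed separately per campaign, cut at about 16% in these data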;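 note: 0% = DMSO wells and 100% = 60 µM geldanamycin wells; inhibitors lower the luminescence because luciferase stays unfolded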
# Starred values were filed as active, the others as inactive; nt = not tested or not shown.
SMILES,HSF1 inh,HSF1 activator,HCV core dimer,DNA FID counter,NS3 helicase inh,HSP90 inh
Clc1ccc2c(c1)[C@H]1OCC[C@H]1[C@@H](c1ccco1)N2,30.2,69.8*,-2.9,-0.1,23.5,0.9
COc1ccc(N2CCN(c3nc4c(C)cccn4c(=O)c3C=C(C#N)C#N)CC2)cc1,-5.8,-1.2,nt,-1.7,5.0,2.0
CC1CCN(S(=O)(=O)c2ccc(NC(=O)C3CSC4(C)CCC(=O)N34)cc2)CC1 (centres undefined),1.3,-10.9,17.4,nt,nt,nt
O=C(/C=C/Nc1ccc(F)cc1F)c1cccs1,29.8,77.0*,0.6,-4.1,-1.7,-3.0
Cc1cc(S(=O)(=O)Nc2ccc(C(=O)NCC(C)(C)N3CCOCC3)cc2)ccc1F,-68.5*,-75.4,-0.2,5.2,-8.1,-3.7
Cc1ccc(N/C=C(/C#N)c2ccsc2)cc1,26.3,53.2*,-1.1,-4.6,-3.5,-4.2
COc1ccc(OC)c(/C=N/NC2=NS(=O)(=O)c3ccccc32)c1,-4.7,-19.7,-9.5,-8.1,-15.1,2.3
O=C(Nc1nc(-c2ccccc2)cs1)C1COc2ccccc2O1 (centres undefined),1.0,23.2,8.4,-10.9,-1.2,2.6
Nc1nc(-c2ccc(F)cc2)cc(C(F)(F)F)n1,3.1,7.0,-2.7,1.6,-0.6,7.6
COC(=O)c1ccccc1NC(=O)Cn1c(CCC(=O)O)ccc1-c1cccs1,2.4,7.7,2.1,-38.1,11.7,6.1
Cc1cc(C)n2c(SCC(=O)Nc3ccc(Cl)cn3)nnc2n1,nt,nt,nt,-2.5,-0.5,-2.3
O=C(COC(=O)c1ccc(S(=O)(=O)N2CCCC2)cc1)NCc1ccc(F)cc1,3.5,-5.1,-5.3,-3.9,-7.4,1.1
Cc1c(C(=O)OCc2ccccc2)[nH]c2c1C(=O)CC(c1ccco1)C2 (centres undefined),-19.6,-22.1,51.0*,-12.3,14.0,-4.2
Cn1cc(CN2CCN(Cc3ccccc3)C(CCO)C2)c(-c2ccccc2)n1 (centres undefined),3.2,-3.2,-2.9,6.1,-6.6,-1.3
N#CCc1ccc(NC(=O)Nc2cccc3ccccc23)cc1,-77.6*,-82.2,2.0,-5.4,-14.9,1.6
CC(Sc1ccc(Cl)cc1)C(=O)NNC(=O)c1csc(N2CCOCC2)n1 (centres undefined),-1.1,-4.4,2.3,-12.6,-5.7,-1.5
CCn1c(SCC(=O)Nc2ccc(N3CCOCC3)cc2)nnc1-c1ccncc1,3.4,18.6,-15.4,-16.4,26.1,4.1
Cc1ccc(NC(=O)c2cccnc2)cc1S(=O)(=O)N(C)C,-0.5,1.1,-0.7,-5.2,16.4,1.1
Cn1c(SCC(=O)NNC(=O)Nc2ccc(Cl)cc2)nnc1-c1ccccc1,14.8,55.5*,-3.4,-4.7,-5.0,5.3
CCOC(=O)c1c(NC(=O)/C=C/C(=O)O)sc(C)c1-c1ccc(C(C)(C)C)cc1,23.4,32.9,19.9,-11.2,-14.9,-1.5
COc1ccc(S(=O)(=O)N2CCC(C(=O)NCCC3=CCCCC3)CC2)cc1OC,-1.0,5.8,0.6,-27.2,-0.7,-0.6
O=C(N/N=C/C=C/c1ccco1)c1ccncc1,3.2,-1.2,-2.3,-5.7,8.6,-3.2
COc1cc(CN2CCN(c3cccc(C)c3C)CC2)cc(OC)c1O,-64.6*,-73.7,3.9,13.0,-4.1,-0.5
CCc1ccc(N=C2NC(=O)/C(=C/c3cc(Br)c(OCC(=O)O)c(OC)c3)S2)cc1,-1.5,8.9,7.9,2.3,22.3,4.7
O=C(N/N=C/c1cn(-c2ccccc2)nc1-c1cc2ccccc2o1)c1ccccc1Br,40.2,75.7*,22.8,0.2,-6.3,-8.3
COC(=O)C1(S(=O)(=O)c2ccc(C)cc2)CCOCC1,-3.5,1.7,-4.5,3.0,6.1,0.8
COc1cccc(C(=O)Nc2ccc(S(=O)(=O)NCc3ccco3)cc2)c1,-2.5,6.7,-6.3,-4.1,5.4,0.5
